Compounds with a hit are over-represented: about 0.48% of the library has one in this group of screens.
procasp7 counter: counter-screen: procaspase-7 (human) activation. P55210. AID 463210. recombinant procaspase-7, Ac-DEVD-pNA absorbance 405 nm; D23A/D198A/D206A triple mutant, cannot self-cleave; scale: DMSO 0, 5 µM enzyme 100. activation, % at 8.5 µM. actives 0.093% (n = 330,000);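 active means percent activation above the screen-wide mean plus 3 SD, cut at about 25% in these data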
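Detection: p-Nitroaniline absorbance at 405 nm, read at 0 and 120 min; system: Uncleavable procaspase-7 mutant enzyme; evaluation: % activation from two-timepoint absorbance difference, scaled to controls; times: 1 h enzyme–compound preincubation and 2 h substrate reaction, both 25 °C; buffer or medium: Zinc-free HEPES pH 7.4 with 300 mM NaCl, 0.01% Triton X-100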
Rce1 inh: yeast Ras-converting enzyme inhibition; Q03530; AID 2563; calls only; actives 0.27% (n = 290,000); yeast membranes, quenched prenylated peptide cleavage fluorescence;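 active means fall in fluorescence gain of 50% or more versus controls, with final raw signal at or below 3038400; inconclusive means same 50% fall but final raw signal above 3038400; inactive means fall in fluorescence gain under 50%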
Bfl-1 A1 inh: inhibitors of the anti-apoptotic protein A1, read as caspase activation | MEF A1-2A-BIM cells, Caspase-Glo 3/7 luminescence, 3 h; percent of clofoctol response, vehicle zero | caspase activation, % (concentration not given with the values) | actives 0.066% (n = 330,000);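 active means over half of replicate activation scores above 10%, or exactly half above 10 with the replicate mean above 10; inconclusive means replicate mean below 10 yet half the replicates above 10; inactive means over half of replicates below 10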
PolyA inh: inhibitors of polyadenylation in S. cerevisiae; S. cerevisiae SKY197-pL101 polyadenylation reporter, beta-gal luminescence; efflux-impaired pdr1/pdr3 knockout yeast; score 100 = 6 SD above DMSO; activity score, % at 12 µM; actives 0.02% (n = 300,000); AID 1875;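 active means lowest replicate activity score at least 50, where 100 means six control SD above control mean; inconclusive means lowest score under 50 but half or more replicates reach 50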;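 further: yeast exposed to compound for 9 h at 30 °C; higher score means more reporter readthrough which indicates perturbed polyadenylation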
proCasp3 act: activates human procaspase-3 | P42574 | recombinant procaspase-3 D3A, Ac-DEVD-pNA absorbance 405 nm | activation, % at 8.5 µM | actives 0.11% (n = 330,000) | AID 463141;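 active means activation above the mean of all tested compounds plus 3 SD, cut at about 21% in these data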
Target sequence (P42574 whole entry D9A/D28A/D175A): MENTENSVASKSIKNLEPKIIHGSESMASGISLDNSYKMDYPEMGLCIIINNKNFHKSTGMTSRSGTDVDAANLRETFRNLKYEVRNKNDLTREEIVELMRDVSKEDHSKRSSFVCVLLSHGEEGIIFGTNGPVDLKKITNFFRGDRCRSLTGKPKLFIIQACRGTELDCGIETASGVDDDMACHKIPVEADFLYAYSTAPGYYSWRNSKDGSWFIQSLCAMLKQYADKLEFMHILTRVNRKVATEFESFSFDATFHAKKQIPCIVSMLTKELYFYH
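Assay system – Procaspase-3 D3A mutant · Benchmarks – DMSO low control, extra-enzyme high control · Technique – 405 nm absorbance of p-nitroaniline, reads at 0 and 120 min · Doses – 8.5 µM nominal · Measure – % activation between DMSO and enzyme-spiked controls · Also added – Ac-DEVD-pNA chromogenic peptide substrate · Schedule – 1 h compound preincubation, 2 h substrate hydrolysis at 25 °C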
procasp7 triplic: activates human procaspase-7, counter-screen for procaspase-3 activators; activation, % at 8.5 µM; shares compounds with proCasp3 act; recombinant procaspase-7, Ac-DEVD-pNA absorbance; asp23/198/206-to-Ala mutant, cannot self-cleave; 210 tested, under 10 active;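 active means mean activation above a set limit taken from an earlier procaspase-7 screen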
procasp3 conf: procaspase-3 (human) activation, confirmed; shares compounds with proCasp3 act; recombinant PC-3 D3A, Ac-DEVD-pNA absorbance 405 nm; 100% is higher-enzyme control; activation, % at 8.5 µM; actives 10% (n = 210); AID 488954;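 active means mean activation above a set limit carried over from the earlier primary screen, cut at about 22% in these data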
Of the large screens only hits and unclear results are named; the others gave an inactive call (follow-up assays come after a bar, where shown).

C=CCn1c(O)c(N=NC(=S)Nc2cccc(OC)c2)c2ccccc21	proCasp3 act 34 | procasp7 triplic inactive | procasp3 conf inactive
COc1cc2c(cc1OC)C(C)N(C(=O)c1cc3c(s1)-c1c(C)cccc1OC3)CC2 (centres undefined)	none
Cc1cc(=O)oc2cc(O)ccc12	Rce1 inh inconclusive, proCasp3 act 24 | procasp7 triplic inactive | procasp3 conf inactive
CCOC(=O)c1ccc(N/C=C/C(=O)c2ccc(OC)c(OC)c2)cc1	proCasp3 act 25 | procasp7 triplic inactive | procasp3 conf inactive
CC(=O)N1c2ccc(S(=O)(=O)NCCC(=O)Nc3ccc(C)c(F)c3)cc2CC1C (centres undefined)	none
CC(C)c1ccc(-n2nc3ccc(N)cc3n2)cc1	proCasp3 act 31 | procasp7 triplic inactive | procasp3 conf inactive
Cn1c(=NC(=O)CS(=O)(=O)c2ccc(F)cc2)sc2ccccc21	proCasp3 act 22 | procasp7 triplic inactive | procasp3 conf inactive
Cc1cccc(C2=NN(c3ccccc3)[C@H](CO)[C@H]2c2ccc(F)cc2)c1	proCasp3 act 25 (no result: Rce1 inh, Bfl-1 A1 inh, PolyA inh) | procasp7 triplic inactive | procasp3 conf inactive
COCc1cc(C)nc2sc(C(=O)Nc3ccccc3C)c(N)c12	none
N#C/C(=C/c1cn(-c2ccccc2)nc1-c1cccc(OCc2ccccc2)c1)C(=O)NCCCn1ccnc1	none
CCN1CCN(c2ncnc3c2sc(=S)n3-c2ccccc2)CC1	proCasp3 act 23 | procasp7 triplic inactive | procasp3 conf inactive
CCOc1cc(C(=O)N=c2sccn2C)cc(Br)c1OC	none
COc1cc(-c2nc3ccccn3c2/N=C/c2cccc(F)c2)ccc1O	none
CCOC(=O)C1=C(C)NC(=O)NC1c1ccc(NC(C)=O)cc1 (centres undefined)	none
C=CCn1c(O)c(N=NC(=S)Nc2ccc(OC)cc2)c2ccccc21	none
CCN(CC)c1ccc(/C=N/NC(=O)c2cccc(S(=O)(=O)Nc3ccccc3OC)c2)c(O)c1	proCasp3 act 39 | procasp7 triplic inactive | procasp3 conf inactive
NC(=O)c1c(NC(=O)c2ccccc2F)sc2c1CCCC2	proCasp3 act 37 | procasp7 triplic inactive | procasp3 conf inactive
COc1ccc2sc(-c3ccc(SC)cc3)c(C#CC(C)(C)O)c2c1	none (no result: Rce1 inh, PolyA inh)
CCOC(=O)N1CCN(C(=O)CCc2ccc(S(=O)(=O)NC(C)(C)C)cc2)CC1	none (no result: procasp7 counter, proCasp3 act)
CCC(=O)Nc1ccc(/C(C)=N\NC(=O)c2ccc(OC)cc2)cc1	none
COc1ccc(S(=O)(=O)N2CCN(C(=O)CCOc3ccccc3)CC2)cc1OC	none (no result: Rce1 inh, PolyA inh)
COc1ccc2oc(C(=O)OCC(=O)Nc3cc(S(=O)(=O)N4CCOCC4)ccc3OC)c(C)c2c1	proCasp3 act 22 | procasp7 triplic inactive | procasp3 conf inactive
Cc1cc(F)ccc1S(=O)(=O)Nc1ccc(O)c(Sc2ncn[nH]2)c1	none
NC(=O)[C@@H]1CC2(CC(c3cccc(NC(=O)COc4ccc(Cl)cc4)c3)=NO2)CN1C(=O)COc1ccc(Cl)cc1 (some centres undefined)	none
c1ccc(CCc2nn3c(Cn4nnc5ccccc54)nnc3s2)cc1	none
Cn1c(-c2ccc(C=O)s2)nc2c3ccccc3c3ccccc3c21	proCasp3 act 46 | procasp7 triplic inactive | procasp3 conf inactive
OC[C@@H]1[C@@H](c2ccc(Cl)cc2)C(c2ccc(F)cc2)=NN1c1ccccc1	proCasp3 act 24 (no result: Rce1 inh, Bfl-1 A1 inh, PolyA inh) | procasp7 triplic inactive | procasp3 conf inactive
O=c1[nH]c(N/N=C/c2cc3c(cc2[N+](=O)[O-])OCO3)nc2ccccc12	none
O=C(CCCSc1nc2ccccc2c(=O)[nH]1)c1ccc(F)cc1	none
O=C(NCc1cccs1)C1CCC(=O)N(Cc2cccc(C(F)(F)F)c2)C1 (centres undefined)	proCasp3 act 42 | procasp7 triplic inactive | procasp3 conf inactive
COc1ccc2oc(C(=O)OCC(=O)Nc3cc(S(=O)(=O)N4CCOCC4)ccc3C)c(C)c2c1	none

High-throughput results as filed in PubChem.
